Results collected from several papers.
Lines come from different studies, so protocols differ.
Observed: enzyme activity
Action: inhibitor
PFF0160c: Dihydroorotate dehydrogenase (quinone), mitochondrial (PFF0160c, Plasmodium falciparum, UniProt Q08210)
PFF0160c E182D: Dihydroorotate dehydrogenase (quinone), mitochondrial (PFF0160c, Plasmodium falciparum, UniProt Q08210, E182D)

SMILES	target	test	IC50
Cc1nc(Nc2ccc(S(F)(F)(F)(F)F)cc2)c2c(CO)noc2n1	PFF0160c	absorbance	2.8 µM
Cc1cc(Nc2ccc(Cl)cc2)n2ncnc2n1	PFF0160c	–	1.6 µM
Cc1c(Cc2ccc(C(F)(F)F)nc2)c[nH]c1C(=O)N[C@@H](C)CO	PFF0160c	absorbance	2.7 µM
Cc1nc(Nc2ccc(C(F)(F)F)cc2)c2c(C(F)(F)F)noc2n1	PFF0160c	absorbance	0.033 µM
CCN(CC)CC#Cc1ccc2[nH]c(C)c(Cl)c(=O)c2c1	PFF0160c E182D	absorbance	> 10 µM
Cc1[nH]c(C(=O)NC(C)c2cnn(C)c2)c(C)c1Cc1ccc(C(F)(F)F)nc1 (stereo not shown)	PFF0160c	absorbance	> 30 µM
CCCOc1ccccc1-c1nc2sc3c(c2c(=O)[nH]1)CCN(C)C3	PFF0160c E182D	absorbance	0.911 µM
Cc1cc(C(C)NC(=O)c2[nH]cc(-c3c[nH]c4cc(C(F)(F)F)ccc34)c2C)no1 (stereo not shown)	PFF0160c	absorbance	> 100 µM
Cc1nc(NC2Cc3cc(F)c(F)cc3C2)c2c(C)noc2n1	PFF0160c	absorbance	0.048 µM
COC(=O)C1=CNC=C(C(=O)OC)C1c1ccc(Cl)c([N+](=O)[O-])c1	PFF0160c	absorbance	0.716 µM
